Assay results from ChEMBL document CHEMBL1141110, “Structure-activity relationships of new A,D-ring modified steroids as aromatase inhibitors: design, synthesis, and biological activity evaluation” (J Med Chem, 2005).

What was measured:
Aromatase [1] = target: T1, Aromatase (Homo sapiens, UniProt P11511); assay: Inhibitory concentration against aromatase protein from human placental microsomes using [1-beta-3H]-androstenedione; Competitive inhibition
T1 sequence (P11511 whole entry): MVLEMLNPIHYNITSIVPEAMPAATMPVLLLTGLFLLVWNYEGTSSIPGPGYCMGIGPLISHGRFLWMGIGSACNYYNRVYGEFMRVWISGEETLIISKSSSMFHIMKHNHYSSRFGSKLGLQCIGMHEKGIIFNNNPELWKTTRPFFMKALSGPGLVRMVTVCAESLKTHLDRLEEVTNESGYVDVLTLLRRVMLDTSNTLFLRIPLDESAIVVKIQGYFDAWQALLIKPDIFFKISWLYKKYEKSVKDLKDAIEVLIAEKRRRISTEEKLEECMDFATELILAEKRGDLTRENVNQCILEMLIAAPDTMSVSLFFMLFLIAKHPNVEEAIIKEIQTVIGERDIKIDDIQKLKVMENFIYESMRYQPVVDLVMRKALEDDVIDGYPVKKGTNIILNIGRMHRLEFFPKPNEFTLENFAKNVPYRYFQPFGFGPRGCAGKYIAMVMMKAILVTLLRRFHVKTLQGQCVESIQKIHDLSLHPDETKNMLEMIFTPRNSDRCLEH
Procedure, shortened: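 Human placental microsomes in 67 mM K phosphate pH 7.4 with 200 nM [1β-3H]androstenedione (1 µCi) and graded inhibitor concentrations; inhibitors were dissolved in ethanol. Reaction was started with 150 µM NADPH and run 15 min at 37 °C. 3H2O was extracted with chloroform and dextran-coated charcoal, then scintillation counted. Triplicates.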

Aromatase [2] = target: T1, Aromatase; assay: Ratio of Michaelis-Menten constant and inhibition constant for aromatase enzyme; Competitive inhibition
Procedure, shortened: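 Ratio of substrate Km to Ki. Km for androstenedione and Ki come from the same placental-microsome kinetic runs: 10-30 nM [1β-3H]androstenedione, 150 µM NADPH, 5 min at 37 °C, with 3H2O release as the read-out. Ki was taken from Dixon plots.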

Aromatase [3] = target: T1, Aromatase; assay: Inhibition constant against aromatase protein from human placental microsomes using [1-beta-3H]-androstenedione; Competitive inhibition
Procedure, shortened: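 Microsomes from human placenta. Kinetic runs used 10-30 nM [1β-3H]androstenedione with 150 µM NADPH, a range of inhibitor and substrate concentrations, and 5 min at 37 °C in 67 mM K phosphate pH 7.4. Released 3H2O was separated with chloroform and dextran-coated charcoal, then scintillation counted. Inhibition type was taken from Lineweaver-Burk plots and Ki from Dixon plots. Triplicates.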

Aromatase [4] = target: T1, Aromatase; assay: Percent inhibition at 2 uM against aromatase protein from human placental microsomes using [1-beta-3H]-androstenedione
Procedure, shortened: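 Screening used 20 µg microsomal protein from human placenta, 40 nM [1β-3H]androstenedione (1 µCi) and inhibitor at 2 µM in 67 mM K phosphate pH 7.4. Reaction was started with 150 µM NADPH and run 15 min at 37 °C. 3H2O release was measured by scintillation counting after chloroform and charcoal-dextran cleanup. Inhibition is given relative to the no-inhibitor control. Triplicates.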

[5] = substrate: C[C@]12CCC(=O)C=C1CC[C@@H]1[C@@H]2CC[C@]2(C)C(=O)CC[C@@H]12; assay: Michaelis-Menten constant against Aromatase; design: species or system Homo sapiens
Procedure, shortened: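 Human placental microsomes (cotyledon homogenate, differential centrifugation, stored -80 °C), 67 mM potassium phosphate pH 7.4. Kinetic runs used 10-30 nM [1β-3H]androstenedione, NADPH 150 µM to start, 5 min at 37 °C. Aromatization read as released 3H2O after chloroform and dextran-charcoal extraction, by scintillation counting. Lineweaver-Burk analysis; points are means of three determinations.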

## C[C@]12CCC(=O)C(O)=C1CCC1C2CC[C@]2(C)OC(=O)CCC12 (stereo partly specified)
Aromatase [1]
  IC50: 1850 nM
Aromatase [2]
  Km/Ki: 0.087
Aromatase [3]
  Ki: 660 nM
Aromatase [4]
  inhibition at 2 µM: 72.5%

## C[C@]12CC[C@@H](O)[C@H](O)[C@@H]1CC[C@@H]1[C@@H]2CC[C@]2(C)C(=O)CC[C@@H]12
Aromatase [4]
  inhibition at 2 µM: 34.6%

## C[C@]12CCC3C(CC[C@H]4C(=O)[C@H](O)CC[C@]34C)C1CCC(=O)O2 (stereo partly specified)
Aromatase [4]
  inhibition at 2 µM: 16.6%

## C[C@]12CCC3C(CC[C@@H]4[C@H]5O[C@H]5CC[C@]34C)C1CCC2=O (stereo partly specified)
Aromatase [4]
  inhibition at 2 µM: 14.6%

## C[C@]12CCC3C(CC[C@H]4[C@@H](O)[C@H](O)CC[C@]34C)C1CCC(=O)O2 (stereo partly specified)
Aromatase [4]
  inhibition at 2 µM: 8.1%

## C[C@]12CCC3C(CC[C@H]4C(O)(C#N)[C@H](O)CC[C@]34C)C1CCC(=O)O2 (stereo partly specified)
Aromatase [4]
  inhibition at 2 µM: 17.6%

## C[C@]12CC[C@H]3O[C@H]3[C@@H]1CC[C@@H]1[C@@H]2CC[C@]2(C)C(=O)CC[C@@H]12
Aromatase [1]
  IC50: 145 nM
Aromatase [2]
  Km/Ki: 1.51
Aromatase [3]
  Ki: 38 nM
Aromatase [4]
  inhibition at 2 µM: 96.4%

## C[C@]12CC[C@H](O)[C@@H](O)[C@H]1CC[C@@H]1[C@@H]2CC[C@]2(C)C(=O)CC[C@@H]12
Aromatase [4]
  inhibition at 2 µM: 10.1%

## C[C@]12CCC3C(CC[C@H]4C=CCC[C@]34C)C1CCC2=O (stereo partly specified)
Aromatase [1]
  IC50: 225 nM
Aromatase [2]
  Km/Ki: 1.15
Aromatase [3]
  Ki: 50 nM
Aromatase [4]
  inhibition at 2 µM: 95.9%

## C[C@]12CC[C@@H](O)C(=O)[C@@H]1CC[C@@H]1[C@@H]2CC[C@]2(C)C(=O)CC[C@@H]12
Aromatase [1]
  IC50: 670 nM
Aromatase [2]
  Km/Ki: 0.39
Aromatase [3]
  Ki: 147 nM
Aromatase [4]
  inhibition at 2 µM: 83.3%

## C[C@]12CCC3C(CC[C@@]4(C=O)OC(=O)CC[C@]34C)C1CCC2=O (stereo partly specified)
Aromatase [4]
  inhibition at 2 µM: 11%

## C[C@]12CCC(=O)C(O)=C1CC[C@@H]1[C@@H]2CC[C@]2(C)C(=O)CC[C@@H]12 [FORMESTANE]
Aromatase [1]
  IC50: 42 nM
Aromatase [4]
  inhibition at 2 µM: 99.1%

B1: Aromatase (Homo sapiens) (protein)
chain: T1 sequence (P11511 whole entry)
[5]
  Km: 0.0575 µM
